The text below walks through data of ChEMBL document CHEMBL3045616, “Synthetic pyrazole derivatives as growth inhibitors of some phytopathogenic fungi” (J Agric Food Chem, 2007).

Type in all cases: functional
Experiment [1] has as its system Pyricularia grisea. The experiment is described as follows: microbe, parasite or virus in culture. As to conditions: ATCC 64413, 120 h, read-out: GI.
Experiment [2] deals with Pyricularia grisea. The experiment is described as follows: microbe, parasite or virus in culture. As to conditions: ATCC 64413, 120 h, read-out: GI. The source holds these as a separate data set.
For experiment [3], the system named is Pyricularia grisea. The experiment is described as follows: microbe, parasite or virus in culture. As to conditions: ATCC 64413, 120 h, read-out: GI. The source holds these as a separate data set.
For experiment [4], the system named is Botrytis cinerea. The experiment is described as follows: Antifungal activity against logarithmic phase of Botryotinia fuckeliana ATCC 48339 assessed as growth inhibition at 100 ug/ml measured at 5 days post-drug treatment. Conditions: ATCC 48339, 120 h, read-out: GI. In a few lines:
(§1)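 Log-phase mycelium (from 10 mm stationary-phase disks grown on cellophane over PDA, pH 5.6, 26 ± 1 °C) moved to PDA with compound added from DMSO stock at 45 °C. Final concentrations were 10, 50 or 100 µg mL^-1, with 0.1% DMSO in test and control media. Colony diameter was read daily for 5 days, in triplicate, as % of untreated control.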

The test system of experiment [5] is Botrytis cinerea. The experiment is described as follows: Antifungal activity against logarithmic phase of Botryotinia fuckeliana ATCC 48339 assessed as growth inhibition at 50 ug/ml measured at 5 days post-drug treatment. Conditions: ATCC 48339, 120 h, read-out: GI. In short, it runs like this: as §1
The test system of experiment [6] is Globisporangium ultimum. The experiment is described as follows: Antifungal activity against logarithmic phase of Pythium ultimum ATCC 58812 assessed as growth inhibition at 100 ug/ml measured at 5 days post-drug treatment. Conditions: ATCC 58812, 120 h, read-out: GI. In short, it runs like this:
as §1

Experiment [7] has as its system Globisporangium ultimum. The experiment is described as follows: Antifungal activity against logarithmic phase of Pythium ultimum ATCC 58812 assessed as growth inhibition at 50 ug/ml measured at 5 days post-drug treatment. As to conditions: ATCC 58812, 120 h, read-out: GI. In short, it runs like this:
as §1

The test system of experiment [8] is Globisporangium ultimum. The experiment is described as follows: Antifungal activity against logarithmic phase of Pythium ultimum ATCC 58812 assessed as growth inhibition at 10 ug/ml measured at 5 days post-drug treatment. Conditions: ATCC 58812, 120 h, read-out: GI. In a few lines:
as §1

Experiment [9] relates to Botrytis cinerea. The experiment is described as follows: Antifungal activity against logarithmic phase of Botryotinia fuckeliana ATCC 48339 assessed as growth inhibition at 10 ug/ml measured at 5 days post-drug treatment. Conditions: ATCC 48339, 120 h, read-out: GI. In short, it runs like this:
as §1

Molecules are shown by their SMILES.

In the case of `CCn1c(=S)[nH]c2[nH]ncc2c1=O`, the inhibition of growth at 100 µg/mL with Pyricularia grisea [1] amounted to 4.1%. For the same compound, in the experiment on Pyricularia grisea [2], the inhibition of growth at 50 µg/mL was determined as 3.6%.

Turning to `CCOC(=O)c1c[nH]nc1N=C(S)Nc1ccc(Cl)cc1`, the inhibition of growth at 100 µg/mL with Pyricularia grisea [1] was found to be 36.7%; in the experiment on Botrytis cinerea [4] it was 46.2%; in the experiment with Globisporangium ultimum [6] it was 61.5%. For the same compound, the figures for the inhibition of growth at 50 µg/mL in the experiment with Pyricularia grisea [2], in the experiment on Botrytis cinerea [5] and with Globisporangium ultimum [7] were 33.6%, 21% and 52.9%, respectively. In addition, the inhibition of growth at 10 µg/mL in the experiment with Pyricularia grisea [3] came out at 21.4%; with Globisporangium ultimum [8], 38%.

Regarding `CCOC(=O)c1cn[nH]c1NC(=S)NCc1ccccc1`, the figures for the inhibition of growth at 100 µg/mL in the experiment with Pyricularia grisea [1], with Botrytis cinerea [4] and in the experiment with Globisporangium ultimum [6] were 41.4%, 32% and 38.3%, respectively. Also, the inhibition of growth at 50 µg/mL was 35.6% in the experiment with Pyricularia grisea [2], 26% with Botrytis cinerea [5] and 34.6% in the experiment with Globisporangium ultimum [7]. In addition, the inhibition of growth at 10 µg/mL is 15.8% in the experiment on Pyricularia grisea [3], 0% with Botrytis cinerea [9] and 3.7% in the experiment with Globisporangium ultimum [8].

For `COC(=O)c1c(C(=O)O)nn(C)c1C`, the inhibition of growth at 100 µg/mL is 8.4% in the experiment on Pyricularia grisea [1] and 3.3% in the experiment on Botrytis cinerea [4].

As to `O=c1c2cn[nH]c2[nH]c(=S)n1-c1ccc(Cl)cc1`, the inhibition of growth at 100 µg/mL with Botrytis cinerea [4] was found to be 31.7%; in the experiment on Globisporangium ultimum [6], 37.8%. The inhibition of growth at 50 µg/mL in the experiment with Globisporangium ultimum [7] turned out to be 12.2%. Moreover, the inhibition of growth at 10 µg/mL in the experiment on Globisporangium ultimum [8] was found to be 1.7%.

As for `Cc1c(C(=O)O)c(C(=O)NC(C)(C)C)nn1C`, the inhibition of growth at 100 µg/mL in the experiment with Pyricularia grisea [1] turned out to be 5.8%; in the experiment on Botrytis cinerea [4], 61.9%; in the experiment with Globisporangium ultimum [6], 41.3%. Further, the figures for the inhibition of growth at 50 µg/mL in the experiment on Pyricularia grisea [2], in the experiment on Botrytis cinerea [5] and in the experiment on Globisporangium ultimum [7] were 4.1%, 9.6% and 12.5%, respectively. Besides, the inhibition of growth at 10 µg/mL with Pyricularia grisea [3] is 0.9%.

As for `CCOC(=O)c1cn[nH]c1NC(=S)Nc1ccc([N+](=O)[O-])cc1`, the inhibition of growth at 100 µg/mL in the experiment with Pyricularia grisea [1] stood at 17.7%; with Botrytis cinerea [4], 37.9%; in the experiment on Globisporangium ultimum [6], 63.4%. Also, the figures for the inhibition of growth at 50 µg/mL in the experiment with Pyricularia grisea [2], in the experiment with Botrytis cinerea [5] and in the experiment on Globisporangium ultimum [7] were 15.6%, 33% and 36%, respectively. Besides, the inhibition of growth at 10 µg/mL in the experiment on Pyricularia grisea [3] worked out at 13%; in the experiment on Botrytis cinerea [9], 13.2%; in the experiment with Globisporangium ultimum [8], 27.2%.

For `Cc1onc(C(=O)NC(C)(C)C)c1C(=O)O`, the figures for the inhibition of growth at 100 µg/mL with Botrytis cinerea [4] and with Globisporangium ultimum [6] were 18.2% and 40.2%, respectively. The inhibition of growth at 50 µg/mL was found to be 13.3% in the experiment with Botrytis cinerea [5] and 15.8% in the experiment on Globisporangium ultimum [7]. Moreover, the inhibition of growth at 10 µg/mL worked out at 4.3% with Botrytis cinerea [9] and 9.7% with Globisporangium ultimum [8].

With `COC(=O)c1c(C(=O)NC2CC2)nn(C)c1C`, the inhibition of growth at 100 µg/mL came to 3.4% in the experiment with Pyricularia grisea [1], 3.2% in the experiment with Botrytis cinerea [4] and 7.7% in the experiment on Globisporangium ultimum [6]. Besides, the inhibition of growth at 50 µg/mL was determined as 4% in the experiment with Botrytis cinerea [5] and 4.3% in the experiment on Globisporangium ultimum [7]. The inhibition of growth at 10 µg/mL in the experiment on Globisporangium ultimum [8] is 4.8%.

In the case of `Cc1c(C(=O)O)c(C(=O)NC(C)(C)C)nn1-c1c(Cl)cc(C(F)(F)F)cc1Cl`, the inhibition of growth at 100 µg/mL in the experiment with Pyricularia grisea [1] was 24.4%; in the experiment on Botrytis cinerea [4], 27.5%; with Globisporangium ultimum [6], 54.7%. For the same compound, the inhibition of growth at 50 µg/mL with Pyricularia grisea [2] is 20.6%; in the experiment with Botrytis cinerea [5] it was 22.6%; in the experiment on Globisporangium ultimum [7], 37.9%. Further, the inhibition of growth at 10 µg/mL was 17.3% with Botrytis cinerea [9] and 1.9% in the experiment on Globisporangium ultimum [8].

For `O=c1c2cn[nH]c2[nH]c(=S)n1-c1cccc(C(F)(F)F)c1`, the inhibition of growth at 100 µg/mL in the experiment with Pyricularia grisea [1] was found to be 4.1%; in the experiment on Botrytis cinerea [4], 7.2%; with Globisporangium ultimum [6] it was 57.8%. In addition, the inhibition of growth at 50 µg/mL in the experiment with Pyricularia grisea [2] is 1.4%; in the experiment with Botrytis cinerea [5], 1%; in the experiment with Globisporangium ultimum [7] it was 34.5%. For the same compound, the figures for the inhibition of growth at 10 µg/mL in the experiment with Botrytis cinerea [9] and with Globisporangium ultimum [8] were 0.5% and 17.2%, respectively.

For the compound `O=c1c2cn[nH]c2[nH]c(=S)n1-c1ccc(Br)cc1`, the figures for the inhibition of growth at 100 µg/mL in the experiment with Pyricularia grisea [1] and in the experiment on Globisporangium ultimum [6] were 20% and 61.8%, respectively. Further, the inhibition of growth at 50 µg/mL was found to be 18% in the experiment on Pyricularia grisea [2] and 22.5% with Globisporangium ultimum [7].

In the case of `CCCCNC(=S)Nc1[nH]ncc1C(=O)OCC`, the figures for the inhibition of growth at 100 µg/mL in the experiment with Pyricularia grisea [1], in the experiment on Botrytis cinerea [4] and in the experiment on Globisporangium ultimum [6] were 10%, 32.4% and 10.4%, respectively. The inhibition of growth at 50 µg/mL worked out at 8.6% with Pyricularia grisea [2] and 15.1% in the experiment with Botrytis cinerea [5]. Also, the inhibition of growth at 10 µg/mL with Botrytis cinerea [9] was 4.7%.

In the case of `CCNC(=S)Nc1[nH]ncc1C(=O)OCC`, the inhibition of growth at 100 µg/mL in the experiment with Pyricularia grisea [1] was determined as 28.9%; in the experiment with Globisporangium ultimum [6], 20%. Besides, in the experiment with Pyricularia grisea [2], the inhibition of growth at 50 µg/mL is 18.1%. The inhibition of growth at 10 µg/mL in the experiment with Pyricularia grisea [3] amounted to 13.8%.

Take `O=c1c2cn[nH]c2[nH]c(=S)n1-c1ccc([N+](=O)[O-])cc1`: the inhibition of growth at 100 µg/mL with Botrytis cinerea [4] is 2.1%; in the experiment with Globisporangium ultimum [6], 13.7%. For the same compound, the inhibition of growth at 50 µg/mL in the experiment on Globisporangium ultimum [7] was determined as 8.7%. The inhibition of growth at 10 µg/mL with Globisporangium ultimum [8] stood at 4.6%.

For `Cc1onc(C(=O)NC2CC2)c1C(=O)O`, the inhibition of growth at 100 µg/mL in the experiment on Pyricularia grisea [1] turned out to be 8.97%; in the experiment with Globisporangium ultimum [6], 53.5%. Moreover, the inhibition of growth at 50 µg/mL was 2.3% in the experiment with Pyricularia grisea [2] and 46.6% in the experiment with Globisporangium ultimum [7]. Also, the inhibition of growth at 10 µg/mL stood at 3.8% in the experiment on Botrytis cinerea [9] and 46% in the experiment with Globisporangium ultimum [8].

As for `O=c1c2cn[nH]c2[nH]c(=S)n1-c1cccc(Cl)c1`, the inhibition of growth at 100 µg/mL in the experiment with Pyricularia grisea [1] came to 5%; with Botrytis cinerea [4], 27.3%; in the experiment on Globisporangium ultimum [6], 10.8%. The results for the inhibition of growth at 50 µg/mL in the experiment on Pyricularia grisea [2], in the experiment on Botrytis cinerea [5] and in the experiment on Globisporangium ultimum [7] were 1%, 8.5% and 4.1%, respectively. Also, the inhibition of growth at 10 µg/mL with Globisporangium ultimum [8] was determined as 2.2%.

Turning to `CCOC(=O)c1cn[nH]c1NC(=S)NC1CCCCC1`, the values for the inhibition of growth at 100 µg/mL in the experiment on Pyricularia grisea [1] and with Globisporangium ultimum [6] were 36% and 63.9%, respectively. The inhibition of growth at 50 µg/mL in the experiment on Pyricularia grisea [2] was determined as 26.7%; in the experiment with Globisporangium ultimum [7], 59%. Besides, the inhibition of growth at 10 µg/mL in the experiment with Pyricularia grisea [3] stood at 29.8%; in the experiment on Globisporangium ultimum [8], 44.4%.

As to `CCOC(=O)c1cn[nH]c1NC(=S)Nc1ccc(Br)cc1`, the inhibition of growth at 100 µg/mL was 27.2% with Pyricularia grisea [1], 16.3% in the experiment with Botrytis cinerea [4] and 3.1% with Globisporangium ultimum [6]. Further, the values for the inhibition of growth at 50 µg/mL in the experiment on Pyricularia grisea [2] and with Globisporangium ultimum [7] were 27.1% and 2%, respectively. Moreover, the inhibition of growth at 10 µg/mL in the experiment on Pyricularia grisea [3] came to 16.1%.

On to `Cc1[nH]nc(C(=O)NC2CC2)c1C(=O)O`, for which the inhibition of growth at 100 µg/mL in the experiment with Pyricularia grisea [1] came out at 9%; in the experiment with Botrytis cinerea [4], 19.2%; in the experiment with Globisporangium ultimum [6] it was 39.9%. The inhibition of growth at 50 µg/mL worked out at 5.9% in the experiment on Pyricularia grisea [2], 10.6% with Botrytis cinerea [5] and 32.9% with Globisporangium ultimum [7]. Besides, the inhibition of growth at 10 µg/mL with Pyricularia grisea [3] was determined as 3.6%; with Globisporangium ultimum [8], 3.2%.

Take `Cc1c(C(=O)O)c(C(=O)NC2CC2)nn1C`: the inhibition of growth at 100 µg/mL came out at 8.6% in the experiment with Pyricularia grisea [1], 19.8% with Botrytis cinerea [4] and 11.4% in the experiment with Globisporangium ultimum [6]. For the same compound, the inhibition of growth at 50 µg/mL was 4.3% with Pyricularia grisea [2], 9.9% with Botrytis cinerea [5] and 6.6% in the experiment on Globisporangium ultimum [7]. Also, the inhibition of growth at 10 µg/mL with Botrytis cinerea [9] is 3%.
